What all share (format): functional
Test [1] deals with Staphylococcus aureus. In words: Antibacterial activity against methicillin-resistant Staphylococcus aureus ATCC 43300 at 10 mg/ml after 24 hrs by disk diffusion method. Particulars: for zone of inhibition at 10000 µg/mL: ATCC 43300, 24 h, read-out: DIZ. The method, boiled down:
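Disk diffusion. Pure compounds were diluted to 10 mg/mL in DMSO, and 50 μL was loaded onto 6 mm sterile paper disks. Disks were placed on agar seeded with bacterial suspension (0.5 McFarland, (1−2) × 10^8 CFU/mL), with solvent as negative control. Incubation was 37 °C, 24 h, aerobic. Inhibition-zone diameter was measured including the disk. Done in triplicate.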

The test system of test [2] is Staphylococcus aureus. In words: Antibacterial activity against methicillin-resistant Staphylococcus aureus ATCC 43300 after 24 hrs by microdilution method. Conditions: ATCC 43300, 24 h. The method, boiled down: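 Broth microdilution in 96-well plates. DMSO stocks (50 mg/mL) were serially diluted in Mueller-Hinton broth to final 2.5 mg/mL–4.9 μg/mL. Inoculum was 0.5 McFarland, (1−2) × 10^8 CFU/mL. Controls were sterility, DMSO/inoculum negative and vancomycin positive. Incubation was 37 °C, 24 h, aerobic. MIC was the lowest concentration with no visible growth. Run twice in triplicate.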
(Dilution methods test growth across graded concentrations, often in twofold steps.)

Test [3] relates to Staphylococcus aureus. The test is described as follows: Antibacterial activity against methicillin-resistant Staphylococcus aureus ATCC 43300 at 5 ug/disk after 24 hrs by disk diffusion method. Particulars: ATCC 43300, 24 h, read-out: DIZ. A general note: Agar diffusion results depend on both activity and mobility in agar.
Test [4] deals with Staphylococcus aureus. The test is described as follows: Ratio of MIC for methicillin-sensitive Staphylococcus aureus in dark to MIC for methicillin-sensitive Staphylococcus aureus in presence of UVA irradiation.

Values after ≈ are worked out from the molar mass of the structure shown. Active and inactive are the calls of the source. The calls are words filed in the database; no cut-off is given here.

By MIC is commonly meant the least concentration at which growth counts as inhibited. A low value points to a more susceptible organism.

As to `C=C[C@@]1(C)C(=O)C2=C(C[C@H]1O)c1ccc(O)c(C)c1CC2`, the “diameter of the inhibition zone (DIZ)” value in the test with Staphylococcus aureus [1] was “inactive”.

Regarding `C=CC1=C(C)C(=O)C=C2c3ccc(O)c(C)c3CC[C@]21O`, the MIC against Staphylococcus aureus [2] was 12.5 µg/mL (≈ 44.3 µM). Moreover, the zone of inhibition at 10000 µg/mL in the test on Staphylococcus aureus [1] is 12 mm.

Turning to `C=Cc1cc2c(cc1C)CCc1c-2ccc(O)c1C`, the “diameter of the inhibition zone (DIZ)” value with Staphylococcus aureus [1] was “inactive”.

With `C=Cc1cc2c(ccc3c(C)c(O)ccc32)cc1C`, the “diameter of the inhibition zone (DIZ)” value with Staphylococcus aureus [1] was “inactive”.

Compound `C=Cc1c(C)c(O)cc2c1ccc1c(C)c(O)ccc12` displayed an MIC in the test on Staphylococcus aureus [2] of 25 µg/mL (≈ 94.6 µM). In addition, the zone of inhibition at 10000 µg/mL in the test on Staphylococcus aureus [1] was found to be 10 mm.

In the test with Staphylococcus aureus [2], `C=Cc1c(C)c(O)cc2c1-c1ccc(OC)c(CO)c1CC2` gave an MIC of 100 µg/mL (≈ 337 µM). Also, the zone of inhibition at 10000 µg/mL in the test with Staphylococcus aureus [1] turned out to be 7 mm.

In the case of `CN[C@H](CC(C)C)C(=O)N[C@H]1C(=O)N[C@@H](CC(N)=O)C(=O)N[C@H]2C(=O)N[C@H]3C(=O)N[C@H](C(=O)N[C@H](C(=O)O)c4cc(O)cc(O)c4-c4cc3ccc4O)[C@H](O)c3ccc(c(Cl)c3)Oc3cc2cc(c3O[C@@H]2O[C@H](CO)[C@@H](O)[C@H](O)[C@H]2O[C@H]2C[C@](C)(N)[C@H](O)[C@H](C)O2)Oc2ccc(cc2Cl)[C@H]1O` [VANCOMYCIN], in the test with Staphylococcus aureus [3], the zone of inhibition at 5 µg/disc turned out to be 15.5 mm.

Take `COc1cc(-c2cc(=O)c3c(O)cc(O)cc3o2)ccc1O`: in the test on Staphylococcus aureus [1], the “diameter of the inhibition zone (DIZ)” value is “inactive”.

For `Cc1cc2ccc3c(C)c(O)ccc3c2cc1[C@@H]1CC=Cc2c3c(c(C)c(O)c21)CCc1c-3ccc(O)c1C`, the “diameter of the inhibition zone (DIZ)” value in the test on Staphylococcus aureus [1] was “inactive”.

`C=Cc1cc(O)cc2c1-c1ccc(O)c(C)c1CC2` [EFFUSOL]: the Ratio in the test with Staphylococcus aureus [4] is listed as 16.

On to `C=Cc1c(C)c(O)cc2c1CCc1c-2ccc(O)c1C`, for which the “diameter of the inhibition zone (DIZ)” value in the test with Staphylococcus aureus [1] was “inactive”.

In the case of `C=Cc1c(C)c(O)cc2ccc3c(C)c(O)ccc3c12`, in the test on Staphylococcus aureus [1], the “diameter of the inhibition zone (DIZ)” value was “inactive”.

With `COC(C)c1cc(O)c(C)c2c1-c1ccc(O)c(C)c1CC2` (racemic), in the test on Staphylococcus aureus [1], the “diameter of the inhibition zone (DIZ)” value was “inactive”.

`C=Cc1c(C)c(O)cc2c1-c1ccc(O)c(C)c1CC2`: the Ratio with Staphylococcus aureus [4] is 2. In the test on Staphylococcus aureus [2], the MIC amounted to 25 µg/mL (≈ 93.9 µM). In addition, the zone of inhibition at 10000 µg/mL with Staphylococcus aureus [1] was 12 mm.

Source of the values: ChEMBL document CHEMBL4002557, “Phenanthrenes from Juncus inflexus with Antimicrobial Activity against Methicillin-Resistant Staphylococcus aureus” (2016).
